According to ChEMBL document CHEMBL1127420, “Syntheses of racemic and nearly optically pure ether lipids and evaluation of in vitro antineoplastic activities” (J Med Chem, 1994):

Assays:
[1] = tested on: B-lymphoblastic leukemic cell line; test: Cytotoxicity was assessed by measurement of cytosolic lactic dehydrogenase (LDH) leakage after 24 hr incubation with human B-lymphoblastic leukemic ([…]) cell line; type: functional; conditions: for IC50: Homo sapiens, B-lymphoblastic leukemic cell line, 24 h, read-out: ID50 (the source's name)
In short: (§1)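 Log-phase cells were washed and resuspended in phenol red-free RPMI 1640, then mixed 1:1 with lipid in serum medium. Final conditions were 5 × 10^5 cells/mL, 0–50 µg/mL ether lipid and 0.5% ethanol, in triplicate at 37 °C in 5% CO2 for 24 h. Supernatant LDH was measured with lactate/INT/PMS/NAD in Tris pH 8.2, read at 490 nm after 3 min. % cytotoxicity = (E−S)/(M−S), with M from freeze-thaw. ID50 came from nonlinear regression, mean ± SD.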

[2] = Cytotoxicity was assessed by measurement of cytosolic lactic dehydrogenase (LDH) leakage after 24 hr incubation with freshly isolated human peripheral lymphocytes; conditions: read-out: ID50
In short: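 Peripheral lymphocytes were pooled from two unmedicated human donors and isolated by the Boyum method, giving >85% lymphocytes; viability was checked by trypan blue. Cytotoxicity was measured as 24 h LDH leakage into the medium and expressed as % of maximal freeze-thaw release after subtracting spontaneous release. ID50 came from a nonlinear regression fit of cytotoxicity versus dose.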

[3] = tested on: HuT78; test: Cytotoxicity was assessed by measurement of cytosolic lactic dehydrogenase (LDH) leakage after 24 hr incubation with human cutaneous T-lymphoma (Hut 78) cell line; type: functional; conditions: for IC50: Homo sapiens, HuT78, 24 h, read-out: ID50 (the source's name); in short: as §1
[4] = tested on: CCRF-CEM; test: Cytotoxicity was assessed by measurement of cytosolic lactic dehydrogenase (LDH) leakage after 24 hr incubation with human T-lymphoblastic leukemic (CEM) cell line; type: functional; conditions: for IC50: Homo sapiens, CCRF-CEM, 24 h, read-out: ID50 (the source's name); in short: as §1

SMILES	IC50 [1] [µg/mL]	CC50 at 24 h [2] [µg/mL]	IC50 [3] [µg/mL]	IC50 [4] [µg/mL]	ID50 [1] [µg/mL]	ID50 [3] [µg/mL]	ID50 [4] [µg/mL]
CCCCCCCCCCCCCCCCCCOCC(COP(=O)(O)OCCN(C)C)OC.O (stereo not drawn)	9.6	24.6	3.5	4.6	–	–	–
CCCCCCCCCCCCCCCCCCOCC(COP(=O)(O)OCC[N+](C)(C)C)OC.[OH-] (stereo in doubt; 3)	–	–	–	–	20.4	6.6	2
CCCCCCCCCCCCCCCCCCOCC(COP(=O)(O)OCC[N+](C)(C)C)OC.[OH-] (stereo in doubt; 1)	–	–	–	–	15.3	4.5	1.5
CCCCCCCCCCCCCCCCCCOCC(COP(=O)(O)O[C@H](C)C[N+](C)(C)C)OC.[OH-] (stereo partly drawn)	10.1	> 100	9.1	2.7	–	–	–
CCCCCCCCCCCCCCCCCCOCC(COP(=O)(O)OCC[N+]1(C)CCCC1)OC.[OH-] (stereo not drawn)	13.2	22.7	9.3	2.7	–	–	–
CCCCCCCCCCCCCCCCCCOCC(COP(=O)(O)OC[C@H](C)[N+](C)(C)C)OC.[OH-] (stereo partly drawn)	8.9	> 100	5.9	2.1	–	–	–
CCCCCCCCCCCCCCCCCCOCC(COP(=O)(O)OC[C@@H](C)[N+](C)(C)C)OC.[OH-] (stereo partly drawn)	9.9	> 100	6.9	2	–	–	–
CCCCCCCCCCCCCCCCCCOCC(COP(=O)(O)O[C@@H](C)C[N+](C)(C)C)OC.[OH-] (stereo partly drawn)	9.8	> 100	9.3	2.3	–	–	–
CCCCCCCCCCCCCCCCCCOCC(COP(=O)(O)OCC[N+]1(C)CCOCC1)OC.[OH-] (stereo not drawn)	8.4	52.1	3.4	2.8	–	–	–
CCCCCCCCCCCCCCCCCCOCC(COP(=O)(O)OCC[N+](C)(C)C)OC.[OH-] (stereo in doubt; 2)	16.3	> 100	4.1	1.9	–	–	–
